Measured values taken from ChEMBL document CHEMBL1138259, “Novel fluorinated derivatives of the broad-spectrum MMP inhibitors N-hydroxy-2(R)-[[(4-methoxyphenyl)sulfonyl](benzyl)- and (3-picolyl)-amino]-3-methyl-butanamide as potential tools for the molecular imaging of activated MMPs with PET” (J Med Chem, 2007).
pIC50: −log10 of the molar value.

Key:
Neutrophil collagenase = Neutrophil collagenase (Homo sapiens, UniProt P22894); experiment: Inhibition of MMP8
Collagenase 3 = Collagenase 3 (Homo sapiens, UniProt P45452)
[1] = biological target: 72 kDa type IV collagenase (Homo sapiens, UniProt P08253); experiment: Inhibition of MMP2
[2] = biological target: Matrix metalloproteinase-9 (Homo sapiens, UniProt P14780); experiment: Inhibition of MMP9
[3] = Lipophilicity, log D of the compound; assay type: physicochemical; conditions: octanol/water
Outline: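 Shake-flask partition of ¹⁸F-radioligand between 1-octanol and 0.02 M phosphate buffer, pH 7.4. Both layers gamma-counted with decay back-correction. log D taken as log of cpm/mL octanol over cpm/mL buffer. Four repeats, reported as mean ± SD.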

[4] = Stability in C57BL/6 mouse plasma at 13 to 38 MBq.kg^-1 after 20 mins; assay type: ADME, organism-based; conditions: read-out: Stability
Outline: (§1)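 Adult C57BL/6 mice (male and female, 25-30 g) received an ¹⁸F-radiotracer bolus in the tail vein and were killed with i.v. pentobarbitone at 2.5 or 20 min. Blood was drawn by cardiac puncture and plasma separated. Plasma from 2-3 mice (2.5 min) or 4 mice (20 min) was pooled and deproteinized with ice-cold acetonitrile. Supernatant was spiked with unlabeled reference and run on radio-HPLC to give the fraction of intact tracer versus metabolites.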

[5] = Stability in C57BL/6 mouse plasma at 13 to 38 MBq.kg^-1 after 2.5 mins; assay type: ADME, organism-based; conditions: read-out: Stability; outline: as §1

Chain of 72 kDa type IV collagenase (P08253 whole entry): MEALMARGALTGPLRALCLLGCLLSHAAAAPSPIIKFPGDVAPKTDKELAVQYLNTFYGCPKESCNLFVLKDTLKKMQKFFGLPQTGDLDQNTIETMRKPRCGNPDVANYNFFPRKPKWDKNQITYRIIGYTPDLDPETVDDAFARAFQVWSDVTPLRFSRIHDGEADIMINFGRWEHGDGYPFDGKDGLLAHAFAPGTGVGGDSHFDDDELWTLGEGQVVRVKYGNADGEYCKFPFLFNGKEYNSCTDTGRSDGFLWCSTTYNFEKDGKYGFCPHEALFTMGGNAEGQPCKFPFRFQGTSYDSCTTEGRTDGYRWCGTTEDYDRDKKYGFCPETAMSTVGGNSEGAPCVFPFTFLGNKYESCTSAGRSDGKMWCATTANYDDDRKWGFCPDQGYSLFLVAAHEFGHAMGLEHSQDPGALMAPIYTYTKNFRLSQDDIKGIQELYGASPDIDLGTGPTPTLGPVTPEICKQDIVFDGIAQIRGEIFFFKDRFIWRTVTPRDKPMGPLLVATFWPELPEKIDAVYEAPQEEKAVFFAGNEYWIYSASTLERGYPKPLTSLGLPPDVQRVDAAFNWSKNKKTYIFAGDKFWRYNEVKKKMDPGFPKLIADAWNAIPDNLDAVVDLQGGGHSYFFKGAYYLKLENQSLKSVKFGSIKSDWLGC
Chain of Matrix metalloproteinase-9 (P14780 whole entry): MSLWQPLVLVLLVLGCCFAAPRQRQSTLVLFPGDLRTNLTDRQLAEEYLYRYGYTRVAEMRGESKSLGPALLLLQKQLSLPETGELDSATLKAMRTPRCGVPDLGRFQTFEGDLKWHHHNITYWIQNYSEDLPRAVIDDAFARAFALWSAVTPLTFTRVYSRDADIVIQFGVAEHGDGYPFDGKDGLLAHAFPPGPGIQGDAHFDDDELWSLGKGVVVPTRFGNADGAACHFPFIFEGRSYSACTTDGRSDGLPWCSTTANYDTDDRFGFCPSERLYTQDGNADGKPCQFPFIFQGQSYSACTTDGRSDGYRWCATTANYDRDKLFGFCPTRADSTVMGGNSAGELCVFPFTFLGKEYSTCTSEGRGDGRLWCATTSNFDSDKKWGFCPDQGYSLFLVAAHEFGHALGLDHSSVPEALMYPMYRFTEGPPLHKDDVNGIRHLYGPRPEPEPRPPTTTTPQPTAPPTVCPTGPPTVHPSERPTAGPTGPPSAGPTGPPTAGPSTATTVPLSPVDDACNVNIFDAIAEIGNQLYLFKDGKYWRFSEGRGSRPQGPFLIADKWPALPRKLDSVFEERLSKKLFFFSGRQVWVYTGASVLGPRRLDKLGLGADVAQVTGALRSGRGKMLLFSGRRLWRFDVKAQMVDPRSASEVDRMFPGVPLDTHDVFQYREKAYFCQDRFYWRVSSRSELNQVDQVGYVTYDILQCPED
Chain of Neutrophil collagenase (P22894 whole entry): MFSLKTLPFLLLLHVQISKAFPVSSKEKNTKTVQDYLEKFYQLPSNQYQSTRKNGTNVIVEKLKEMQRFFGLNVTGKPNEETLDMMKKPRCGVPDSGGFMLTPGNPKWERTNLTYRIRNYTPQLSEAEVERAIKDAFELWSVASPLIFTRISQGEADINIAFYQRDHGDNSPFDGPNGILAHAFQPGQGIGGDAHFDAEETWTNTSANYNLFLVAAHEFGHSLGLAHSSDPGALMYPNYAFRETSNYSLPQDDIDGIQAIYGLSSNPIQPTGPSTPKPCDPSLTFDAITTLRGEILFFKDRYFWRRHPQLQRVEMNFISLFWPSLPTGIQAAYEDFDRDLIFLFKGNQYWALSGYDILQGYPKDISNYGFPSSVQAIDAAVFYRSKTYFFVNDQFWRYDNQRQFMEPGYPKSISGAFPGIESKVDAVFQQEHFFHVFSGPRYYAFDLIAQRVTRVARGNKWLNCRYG

pIC50 (Neutrophil collagenase)	pIC50 (Collagenase 3)	pIC50 [1]	pIC50 [2]	logD [3]	remaining at 20 min [4] [%]	remaining at 2.5 min [5] [%]	SMILES
7.12	7.23	7.52	6.99	–	–	–	COc1ccc(S(=O)(=O)N(Cc2cccnc2Br)[C@@H](C(=O)NO)C(C)C)cc1
–	–	–	–	2.02	37	86	CC(C)[C@H](C(=O)NO)N(Cc1ccccc1)S(=O)(=O)c1ccc(OCC[18F])cc1
8.70	7.96	8.40	7.30	–	–	–	CC(C)[C@H](C(=O)NO)N(Cc1ccccc1)S(=O)(=O)c1ccc(OCCF)cc1
4.66	4.52	4.46	5.01	–	–	–	COc1ccc(S(=O)(=O)N(Cc2ccc(F)nc2)[C@@H](C(=O)O)C(C)C)cc1
4.11	4.39	4.70	5.00	–	–	–	COc1ccc(S(=O)(=O)N(Cc2cccnc2F)[C@@H](C(=O)O)C(C)C)cc1
7.92	6.42	6.62	6.55	–	–	–	CC(C)[C@H](C(=O)NO)N(Cc1ccccc1)S(=O)(=O)c1ccc(F)cc1
7.70	7.62	8.70	7.64	–	–	–	COc1ccc(S(=O)(=O)N(Cc2ccc(Br)nc2)[C@@H](C(=O)NO)C(C)C)cc1
4.85	4.85	4.39	4.82	–	–	–	CC(C)[C@H](C(=O)O)N(Cc1ccccc1)S(=O)(=O)c1ccc(N(C)C)cc1
5.17	5.49	5.21	5.16	–	–	–	COc1ccc(S(=O)(=O)N(Cc2ccc(Br)nc2)[C@@H](C(=O)O)C(C)C)cc1
–	–	–	–	1.34	53	–	CC(C)[C@H](C(=O)NO)N(Cc1cccnc1)S(=O)(=O)c1ccc(OCC[18F])cc1
5.13	4.47	5.04	4.46	–	–	–	COc1ccc(S(=O)(=O)N(Cc2cccnc2Br)[C@@H](C(=O)O)C(C)C)cc1
4.15	< 4.00	< 4.00	< 4.00	–	–	–	CC(C)[C@H](C(=O)O)N(Cc1cccnc1)S(=O)(=O)c1ccc(F)cc1
7.74	7.30	7.72	7.29	–	–	–	COc1ccc(S(=O)(=O)N(Cc2cccnc2F)[C@@H](C(=O)NO)C(C)C)cc1
9.05	9.05	8.10	9.30	–	–	–	COc1ccc(S(=O)(=O)N(Cc2ccc(F)nc2)[C@@H](C(=O)NO)C(C)C)cc1
6.12	5.04	5.36	6.09	–	–	–	CC(C)[C@H](C(=O)O)N(Cc1ccccc1)S(=O)(=O)c1ccc(F)cc1
8.52	8.00	7.66	7.16	–	–	–	CC(C)[C@H](C(=O)NO)N(Cc1ccccc1)S(=O)(=O)c1ccc(OCCI)cc1
6.64	6.28	6.92	6.38	–	–	–	CC(C)[C@H](C(=O)NO)N(Cc1cccnc1)S(=O)(=O)c1ccc(F)cc1
5.61	< 4.00	5.25	5.89	–	–	–	CC(C)[C@H](C(=O)O)N(Cc1ccccc1)S(=O)(=O)c1ccc(OCCF)cc1
5.92	5.87	6.00	5.88	–	–	–	CC(C)[C@H](C(=O)NO)N(Cc1cccnc1)S(=O)(=O)c1ccc(N(C)C)cc1
7.85	8.00	6.12	5.29	–	–	–	CC(C)[C@H](C(=O)NO)N(Cc1cccnc1)S(=O)(=O)c1ccc([N+](=O)[O-])cc1
6.98	8.00	6.47	6.21	–	–	–	CC(C)[C@H](C(=O)NO)N(Cc1ccccc1)S(=O)(=O)c1ccc(N(C)C)cc1
–	–	6.68	5.87	–	–	–	CC(C)[C@H](C(=O)O)N(Cc1ccccc1)S(=O)(=O)c1ccc(OCCI)cc1

SMILES	pIC50 (Neutrophil collagenase)	pIC50 (Collagenase 3)	pIC50 [1]	pIC50 [2]	logD [3]	remaining at 20 min [4] [%]	remaining at 2.5 min [5] [%]
CC(C)[C@H](C(=O)NO)N(Cc1cccnc1)S(=O)(=O)c1ccc(OCCF)cc1	8.70	9.10	8.52	8.15	–	–	–
